Test results from publication PMC2225614 (The Journal of General Physiology, 2001).

Key:
[1] = test system: rod CNG channels; details: ref Molokanova et al. 1999a; cited from earlier work
[2] = biological target: T1, α-subunit of the bovine retinal rod CNG channel (RETα) (Bos taurus, UniProt Q00194); format: biochemical; details: 10 μM Ni^2+; subsaturating cGMP (25 μM); steady state
T1 sequence (Q00194 1-690): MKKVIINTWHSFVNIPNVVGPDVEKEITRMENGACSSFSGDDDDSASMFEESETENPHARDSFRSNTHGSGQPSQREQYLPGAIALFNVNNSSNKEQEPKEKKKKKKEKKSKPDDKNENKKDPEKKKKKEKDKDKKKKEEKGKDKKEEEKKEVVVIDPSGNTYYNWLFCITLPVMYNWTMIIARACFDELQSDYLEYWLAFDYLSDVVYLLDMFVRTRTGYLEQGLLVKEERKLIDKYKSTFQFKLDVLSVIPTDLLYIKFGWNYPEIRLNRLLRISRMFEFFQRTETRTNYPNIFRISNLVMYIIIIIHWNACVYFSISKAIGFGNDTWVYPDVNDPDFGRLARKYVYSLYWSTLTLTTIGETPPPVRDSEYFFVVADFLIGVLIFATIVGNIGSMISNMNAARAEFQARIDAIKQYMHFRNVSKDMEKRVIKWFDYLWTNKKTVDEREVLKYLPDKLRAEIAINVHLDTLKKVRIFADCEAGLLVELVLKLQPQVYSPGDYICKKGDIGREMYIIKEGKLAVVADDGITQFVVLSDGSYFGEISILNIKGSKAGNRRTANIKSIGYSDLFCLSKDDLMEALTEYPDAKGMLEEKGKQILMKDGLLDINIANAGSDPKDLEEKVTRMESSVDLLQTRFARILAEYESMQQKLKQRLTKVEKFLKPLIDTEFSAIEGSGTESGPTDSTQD
Summary of the method: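 RETα was expressed in oocytes from 50 nl of 50 ng/μl RNA. Inside-out patches were held at −75 mV in symmetrical NaCl/EGTA/EDTA/HEPES, pH 7.5, with solution exchange within 50 ms. Current was normalized to Imax: residual current after 1 min preexposure then 2 mM cGMP, or steady-state current with compound added during 2 mM cGMP. Ki and Hill coefficient came from a modified Hill fit; τa from single-exponential fits; mean ± SEM.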

Compound	effect on genistein's action on CNG channels [1]	effect of Ni^2+ on genistein inhibition [2]
Nc1ncnc2c1ncn2[C@@H]1O[C@H](COP(=O)(O)OP(=O)(O)NP(=O)(O)O)[C@@H](O)[C@H]1O [AMP-PNP]	competitive inhibitor of genistein's action on CNG channels	–
[Ni+2] [Ni^2+]	–	only reduces genistein inhibition
O=CN/C=C/c1cc(O)ccc1O [erbstatin]	noncompetitively prevents genistein's effect on the channels	–
